Assay results as given in ChEMBL document CHEMBL2331081, “Fragment-based drug design and identification of HJC0123, a novel orally bioavailable STAT3 inhibitor for cancer therapy” (Eur J Med Chem, 2013).
Activity calls are given as the source filed them. No cut-off for these calls is given here.

Assays:
PANC-1 = assay: CYtotoxicity against human PANC1 cells by MTS assay; assay type: functional, cell-based
In short: (§1)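 Cells seeded at 2×10^3/well, exposed to DMSO or 0.01, 0.1, 1, 5, 10 and 100 μM compound for 72 h. MTS reagent added, then OD at 550 nm read after 1 h at 37 °C. Quadruplicate wells per concentration.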

MCF7 = assay: CYtotoxicity against ER-positive human MCF7 cells by MTS assay; assay type: functional, cell-based; in short: as §1
MDA-MB-231 [1] = assay: CYtotoxicity against ER-negative human MDA-MB-231 cells by MTS assay; assay type: functional, cell-based; in short: as §1
ASPC1 = assay: CYtotoxicity against human AsPC1 cells by MTS assay; assay type: functional, cell-based; in short: as §1
[2] = molecular target: Signal transducer and activator of transcription 3 (Homo sapiens) (UniProt P40763); assay: Inhibition of total STAT3 protein expression in human MDA-MB-231 cells at 5 uM after 48 hrs by Western blot analysis; assay type: cell-based
Signal transducer and activator of transcription 3 (Homo sapiens), sequence (P40763 whole entry): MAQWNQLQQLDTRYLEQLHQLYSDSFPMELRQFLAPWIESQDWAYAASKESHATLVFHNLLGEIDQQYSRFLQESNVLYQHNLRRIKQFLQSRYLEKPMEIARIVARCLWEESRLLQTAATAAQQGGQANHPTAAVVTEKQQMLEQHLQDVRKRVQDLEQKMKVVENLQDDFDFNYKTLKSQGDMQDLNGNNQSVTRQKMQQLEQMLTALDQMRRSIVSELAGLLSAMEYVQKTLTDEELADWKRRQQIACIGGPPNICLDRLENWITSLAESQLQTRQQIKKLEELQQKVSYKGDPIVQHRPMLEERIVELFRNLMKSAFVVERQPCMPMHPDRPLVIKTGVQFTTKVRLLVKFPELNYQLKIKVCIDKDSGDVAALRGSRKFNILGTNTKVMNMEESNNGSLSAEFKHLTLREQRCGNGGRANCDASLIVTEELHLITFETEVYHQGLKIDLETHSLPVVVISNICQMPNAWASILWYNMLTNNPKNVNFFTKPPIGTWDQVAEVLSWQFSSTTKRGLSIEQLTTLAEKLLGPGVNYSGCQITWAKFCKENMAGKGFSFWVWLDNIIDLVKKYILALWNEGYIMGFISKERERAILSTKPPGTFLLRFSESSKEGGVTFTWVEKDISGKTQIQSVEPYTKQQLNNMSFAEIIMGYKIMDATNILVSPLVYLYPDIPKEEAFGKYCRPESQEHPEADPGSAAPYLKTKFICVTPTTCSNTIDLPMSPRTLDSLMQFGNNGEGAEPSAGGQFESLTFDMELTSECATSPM
In short: (§2)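 Whole-cell lysates of treated MDA-MB-231 cells; 40 µg protein per lane run on 10% SDS-PAGE and transferred to nitrocellulose. Blocked in 5% milk/1% Tween 20 in TBS. Probed for pSTAT3-Y705 (1:3000), STAT3 (1:2000) and cleaved caspase-3 (1:2000), with β-actin as loading reference. Secondary antibody at 1:4000, ECL detection.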

MDA-MB-231 [3] = assay: Cell cycle arrest in human MDA-MB-231 cells assessed as accumulation at G0/G1 phase at 2.5 uM after 24 hrs by flow cytometry (reference value: 53.6 %); assay type: functional
MDA-MB-231 [4] = assay: Induction of apoptosis in human MDA-MB-231 cells assessed as late apoptotic cells at 2.5 uM after 48 hrs by annexin V-based flow cytometry (reference value: 4.98 %); assay type: functional
MDA-MB-231 [5] = assay: Induction of apoptosis in human MDA-MB-231 cells assessed as early apoptotic cells at 2.5 uM after 48 hrs by annexin V-based flow cytometry (reference value: 4.16 %); assay type: functional
MDA-MB-231 [6] = assay: Antitumor activity against human MDA-MB-231 cells xenografted in immunodeficient nude mouse assessed as reduction in tumor volume at 50 mg/kg, po administered 5 days a week; assay type: functional, organism-based; design: dose 50 mg/kg
In short: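 Female nude mice aged 4–6 weeks were used, housed in a barrier unit. Each mouse received 2.5×10^6 fresh MDA-MB-231 cells in 100 µL PBS into the 3rd mammary fat pad (orthotopic). Mice were randomized into 2 groups of 6–7. Oral dosing or vehicle (50% DMSO/50% PEG) started once tumors reached 200 mm³. Tumor volume measured daily, calculated as 0.5×L×W².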

MDA-MB-231 [7] = assay: Induction of apoptosis in human MDA-MB-231 cells assessed as viable cells at 2.5 uM after 48 hrs by annexin V-based flow cytometry (reference value: 90.62 %); assay type: functional; conditions: MDA-MB-231, 48 h, read-out: Activity
MDA-MB-231 [8] = assay: Cell cycle arrest in human MDA-MB-231 cells assessed as accumulation at G2/M phase at 2.5 uM after 24 hrs by flow cytometry (reference value: 25.1 %); assay type: functional
MDA-MB-231 [9] = assay: Cell cycle arrest in human MDA-MB-231 cells assessed as accumulation at S phase at 2.5 uM after 24 hrs by flow cytometry (reference value: 16.7 %); assay type: functional
MDA-MB-231 [10] = assay: Induction of apoptosis in human MDA-MB-231 cells assessed as dead cells at 5 uM after 48 hrs by annexin V-based flow cytometry (reference value: 0.24 %); assay type: functional
MDA-MB-231 [11] = assay: Cell cycle arrest in human MDA-MB-231 cells assessed as accumulation at G2/M phase at 1 uM after 24 hrs by flow cytometry (reference value: 25.1 %); assay type: functional
MDA-MB-231 [12] = assay: Cell cycle arrest in human MDA-MB-231 cells assessed as accumulation at S phase at 1 uM after 24 hrs by flow cytometry (reference value: 16.7 %); assay type: functional
MDA-MB-231 [13] = assay: Cell cycle arrest in human MDA-MB-231 cells assessed as accumulation at S phase at 5 uM after 24 hrs by flow cytometry (reference value: 16.7 %); assay type: functional
MDA-MB-231 [14] = assay: Induction of apoptosis in human MDA-MB-231 cells assessed as caspase-3 cleavage at 5 uM after 24 to 48 hrs by Western blot analysis; assay type: functional, cell-based; in short: as §2
MDA-MB-231 [15] = assay: Induction of apoptosis in human MDA-MB-231 cells assessed as viable cells at 5 uM after 48 hrs by annexin V-based flow cytometry (reference value: 90.62 %); assay type: functional; conditions: MDA-MB-231, 48 h, read-out: Activity
MDA-MB-231 [16] = assay: Cell cycle arrest in human MDA-MB-231 cells assessed as accumulation at S phase after 24 hrs by flow cytometry; assay type: functional, cell-based
[17] = molecular target: Signal transducer and activator of transcription 3 (Homo sapiens) (UniProt P40763); assay: Inhibition of STAT3 phosphorylation at Tyr-705 in human MDA-MB-231 cells at 5 uM after 24 hrs by Western blot analysis; assay type: cell-based; in short: as §2
Mus musculus = assay: Toxicity in human MDA-MB-231 cells xenografted immunodeficient nude mouse assessed as change in body weight at 50 mg/kg, po; conditions: in vivo
MDA-MB-231 [18] = assay: Induction of apoptosis in human MDA-MB-231 cells assessed as dead cells at 2.5 uM after 48 hrs by annexin V-based flow cytometry (reference value: 0.24 %); assay type: functional
MDA-MB-231 [19] = assay: Cell cycle arrest in human MDA-MB-231 cells assessed as accumulation at G0/G1 phase at 5 uM after 24 hrs by flow cytometry (reference value: 53.6 %); assay type: functional
MDA-MB-231 [20] = assay: Induction of apoptosis in human MDA-MB-231 cells assessed as early apoptotic cells at 1 uM after 48 hrs by annexin V-based flow cytometry (reference value: 4.16 %); assay type: functional
MDA-MB-231 [21] = assay: Induction of apoptosis in human MDA-MB-231 cells assessed as dead cells at 1 uM after 48 hrs by annexin V-based flow cytometry (reference value: 0.24 %); assay type: functional
MDA-MB-231 [22] = assay: Antiproliferative activity against human MDA-MB-231 cells assessed as change in cell morphology after 48 hrs by light microscopy; assay type: functional, cell-based
MDA-MB-231 [23] = assay: Induction of apoptosis in human MDA-MB-231 cells assessed as late apoptotic cells at 5 uM after 48 hrs by annexin V-based flow cytometry (reference value: 4.98 %); assay type: functional
MDA-MB-231 [24] = assay: Cell cycle arrest in human MDA-MB-231 cells assessed as accumulation at G0/G1 phase at 1 uM after 24 hrs by flow cytometry (reference value: 53.6 %); assay type: functional
[25] = molecular target: Signal transducer and activator of transcription 3 (Homo sapiens) (UniProt P40763); assay: Inhibition of STAT3 promoter activity in human MDA-MB-231 cells at 5 uM after 24 hrs by luciferase reporter gene assay relative to control; assay type: cell-based
In short: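 MDA-MB-231 cells seeded at 5×10^4/well in RPMI-1640 with 10% FBS and were transiently transfected 4 h after plating. Each well received 0.5 μg DNA: pSTAT3-Luc (95%) and renilla control vector (5%). Compound was added 5 h post-transfection for 24 h. Read-out is dual luciferase, as firefly/renilla ratio relative to DMSO control. Triplicate wells; representative of ≥3 independent experiments.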

[26] = molecular target: Signal transducer and activator of transcription 3 (Homo sapiens) (UniProt P40763); assay: Inhibition of total STAT3 protein expression in human MDA-MB-231 cells at 5 uM after 24 hrs by Western blot analysis; assay type: cell-based; in short: as §2
MDA-MB-231 [27] = assay: Cell cycle arrest in human MDA-MB-231 cells assessed as accumulation at G2/M phase at 5 uM after 24 hrs by flow cytometry (reference value: 25.1 %); assay type: functional
MDA-MB-231 [28] = assay: Induction of apoptosis in human MDA-MB-231 cells assessed as late apoptotic cells at 1 uM after 48 hrs by annexin V-based flow cytometry (reference value: 4.98 %); assay type: functional
MDA-MB-231 [29] = assay: Induction of apoptosis in human MDA-MB-231 cells assessed as viable cells at 1 uM after 48 hrs by annexin V-based flow cytometry (reference value: 90.62 %); assay type: functional; conditions: MDA-MB-231, 48 h, read-out: Activity
MDA-MB-231 [30] = assay: Induction of apoptosis in human MDA-MB-231 cells assessed as early apoptotic cells at 5 uM after 48 hrs by annexin V-based flow cytometry (reference value: 4.16 %); assay type: functional
[31] = molecular target: Signal transducer and activator of transcription 3 (Homo sapiens) (UniProt P40763); assay: Inhibition of STAT3 phosphorylation at Tyr-705 in human MDA-MB-231 cells at 5 uM after 48 hrs by Western blot analysis; assay type: cell-based; in short: as §2

N#C/C(=C\c1cccc(Br)n1)C(=O)Nc1ccc2c(c1)S(=O)(=O)C=C2
IC50 (PANC-1): 1640 nM
IC50 (MCF7): 3310 nM
IC50 (MDA-MB-231 [1]): 1530 nM
IC50 (ASPC1): 1540 nM

O=C(Nc1ccc2c(c1)S(=O)(=O)C=C2)c1ccnc(-c2ccccc2)c1
IC50 (PANC-1): 3350 nM
IC50 (MCF7): 3780 nM
IC50 (MDA-MB-231 [1]): 1850 nM
IC50 (ASPC1): 1300 nM

O=C(Nc1ccc2c(c1)S(=O)(=O)C=C2)c1cc(Cl)ccc1O
IC50 (PANC-1): 2340 nM
IC50 (MCF7): 910 nM
IC50 (MDA-MB-231 [1]): 1640 nM
IC50 (ASPC1): 1920 nM

O=C(Nc1ccc2c(c1)S(=O)(=O)C=C2)c1c2ccccc2nc2ccccc12
IC50 (PANC-1): > 10000 nM
IC50 (MCF7): > 10000 nM
IC50 (MDA-MB-231 [1]): > 10000 nM
IC50 (ASPC1): > 10000 nM

O=C(Nc1ccc2c(c1)S(=O)(=O)C=C2)c1cc(-c2ccccc2)nc(-c2ccccc2)c1
IC50 (PANC-1): 310 nM
IC50 (MCF7): 650 nM
IC50 (MDA-MB-231 [1]): 450 nM
IC50 (ASPC1): 120 nM

N#CCC(=O)Nc1ccc2c(c1)S(=O)(=O)C=C2
IC50 (MCF7): > 10000 nM
IC50 (MDA-MB-231 [1]): > 10000 nM

O=C(Nc1ccc2c(c1)S(=O)(=O)C=C2)c1cc(-c2ccccc2)nc2ccccc12
inhibition [2]: Active
Activity (MDA-MB-231 [3]): 43.7%
Activity (MDA-MB-231 [4]): 13.32%
Activity (MDA-MB-231 [5]): 28.53%
Activity (MDA-MB-231 [6]): Active
viability at 2.5 µM (MDA-MB-231 [7]): 57.8%
Activity (MDA-MB-231 [8]): 27.5%
Activity (MDA-MB-231 [9]): 21.9%
Activity (MDA-MB-231 [10]): 0.14%
Activity (MDA-MB-231 [11]): 27.6%
Activity (MDA-MB-231 [12]): 16.5%
Activity (MDA-MB-231 [13]): 26.2%
IC50 (PANC-1): 260 nM
Activity (MDA-MB-231 [14]): Active
viability at 5 µM (MDA-MB-231 [15]): 19.5%
Activity (MDA-MB-231 [16]): Dose-dependent effect
IC50 (MCF7): 100 nM
inhibition [17]: Active
Activity (Mus musculus): Non-toxic
Activity (MDA-MB-231 [18]): 0.32%
Activity (MDA-MB-231 [19]): 34.1%
Activity (MDA-MB-231 [20]): 9.31%
Activity (MDA-MB-231 [21]): 0.67%
Activity (MDA-MB-231 [22]): Dose-dependent effect
Activity (MDA-MB-231 [23]): 14.21%
Activity (MDA-MB-231 [24]): 51.5%
inhibition [25]: 65%
inhibition [26]: Active
Activity (MDA-MB-231 [27]): 25.8%
IC50 (MDA-MB-231 [1]): 290 nM
Activity (MDA-MB-231 [28]): 9.26%
viability at 1 µM (MDA-MB-231 [29]): 80.8%
IC50 (ASPC1): 1250 nM
Activity (MDA-MB-231 [30]): 66.12%
inhibition [31]: Active

O=C(Nc1ccc2c(c1)S(=O)(=O)C=C2)c1ccnc2ccccc12
IC50 (PANC-1): 7920 nM
IC50 (MCF7): 2970 nM
IC50 (MDA-MB-231 [1]): 6210 nM
IC50 (ASPC1): 6970 nM

C[C@H](NC(=O)c1cc(Cl)ccc1O)c1ccccc1
IC50 (PANC-1): 8440 nM
IC50 (MCF7): 900 nM
IC50 (MDA-MB-231 [1]): 8880 nM
IC50 (ASPC1): 7540 nM

O=C(Nc1nnc(-c2ccco2)o1)c1cc(Cl)ccc1O
IC50 (PANC-1): > 10000 nM
IC50 (MCF7): > 10000 nM
IC50 (MDA-MB-231 [1]): > 10000 nM
IC50 (ASPC1): > 10000 nM

O=C(Nc1ccc2c(c1)S(=O)(=O)C=C2)c1ccncc1
IC50 (MCF7): > 10000 nM
IC50 (MDA-MB-231 [1]): > 10000 nM

C[C@H](NC(=O)c1cc(-c2ccccc2)nc2ccccc12)c1ccccc1
IC50 (PANC-1): > 10000 nM
IC50 (MCF7): 2240 nM
IC50 (MDA-MB-231 [1]): 86000 nM
IC50 (ASPC1): > 10000 nM
